According to ChEMBL document CHEMBL1777749, “4-Aminothiazolyl analogs of GE2270 A: design, synthesis and evaluation of imidazole analogs” (2011):
In brackets after ≈: the same amount, converted by molar mass.

Legend:
Assay type in all cases: functional
[1] = tested on: Enterococcus faecalis; assay: Antimicrobial activity against Enterococcus faecalis ATCC 29212 by CLSI method
[2] = tested on: Enterococcus faecium; assay: Antimicrobial activity against Enterococcus faecium 7130724 by CLSI method
[3] = tested on: Staphylococcus aureus; assay: Antimicrobial activity against methicillin-resistant Staphylococcus aureus clinical isolate obtained from pharyngeal smear by CLSI method
Method in brief: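 MIC by dilution susceptibility testing per CLSI M07-A8, for bacteria that grow aerobically. Strain: MRSA clinical isolate AKH Vienna A4.018, from a pharyngeal smear. Tested compounds were >95% pure by LCUV, LCMS and ¹H NMR.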

[4] = tested on: Streptococcus pyogenes; assay: Antimicrobial activity against Streptococcus pyogenes ATCC BAA-595 by CLSI method
[5] = tested on: Escherichia coli; assay: Inhibition of protein synthesis in Escherichia coli S30 extract at 2 uM by luciferase assay relative to control

SMILES | MIC [1] [µg/mL] | MIC [2] [µg/mL] | MIC [3] [µg/mL] | MIC [4] [µg/mL] | inhibition at 2 µM [5] [%]
CNC(=O)C[C@@H]1NC(=O)c2csc(n2)-c2ccc(-c3nc(C4=N[C@H](C(=O)N5CCC[C@H]5C(N)=O)CO4)cs3)nc2-c2csc(n2)-c2csc(n2)[C@H]([C@@H](O)c2ccccc2)NC(=O)CNC(=O)c2nc(sc2COC)[C@H](C(C)C)NC(=O)c2nc1sc2C | 0.5 (≈ 0.387 µM) | 0.25 (≈ 0.194 µM) | 0.25 (≈ 0.194 µM) | 1 (≈ 0.775 µM) | 61
CNC(=O)C[C@@H]1NC(=O)c2csc(n2)-c2ccc(-c3nc(-n4cnc(C(=O)O)c4)cs3)nc2-c2csc(n2)-c2csc(n2)[C@H]([C@@H](O)c2ccccc2)NC(=O)CNC(=O)c2nc(sc2COC)[C@H](C(C)C)NC(=O)c2nc1sc2C | 4 (≈ 3.36 µM) | > 32 | 4 (≈ 3.36 µM) | > 32 | 0
CNC(=O)C[C@@H]1NC(=O)c2csc(n2)-c2ccc(-c3nc(-n4cnc(C(=O)N5CCC[C@H]5C(=O)O)c4)cs3)nc2-c2csc(n2)-c2csc(n2)[C@H]([C@@H](O)c2ccccc2)NC(=O)CNC(=O)c2nc(sc2COC)[C@H](C(C)C)NC(=O)c2nc1sc2C | 8 (≈ 6.21 µM) | > 32 | 8 (≈ 6.21 µM) | > 32 | 53
CNC(=O)C[C@@H]1NC(=O)c2csc(n2)-c2ccc(-c3nc(-n4cnc(C(=O)NCC(=O)O)c4)cs3)nc2-c2csc(n2)-c2csc(n2)[C@H]([C@@H](O)c2ccccc2)NC(=O)CNC(=O)c2nc(sc2COC)[C@H](C(C)C)NC(=O)c2nc1sc2C | 8 (≈ 6.41 µM) | 32 (≈ 25.6 µM) | 4 (≈ 3.2 µM) | > 32 | 64
